One data set concerns the target SHV-5 (class A) (Klebsiella pneumoniae, UniProt P0A3M1). In words: β-lactamase inhibition assay, SHV-5. It counts as biochemical.
The test system of data set [1] is strains expressing class C and OXA-48 β-lactamases. In words: Ceftibuten rescue against representative ceftibuten-resistant strains. Type of data set: cell-based, K. pneumoniae and E. coli. The following applies: ceftibuten fixed at 1 μg/mL. The essentials: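 Clinical isolates of E. coli and K. pneumoniae carrying the named β-lactamase classes were tested with ceftibuten held at 1 μg/mL. The value is the minimum concentration of the β-lactamase inhibitor that restores ceftibuten antibacterial activity.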

Data set [2] is described as follows: Oral bioavailability PK screening in rats. It counts as in vivo. To be noted: rat; oral gavage; dose not given. In short, it runs like this: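 Rats were dosed orally with the ester prodrug. F is percent absolute oral bioavailability, corrected for the molecular-weight difference between prodrug and parent.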
For data set [3], the system named is E. coli expressing TEM-1 + CTX-M-15, CTX-M-15, or KPC-2 + SHV-12. In words: Murine ascending UTI model. Also noted: species or system C3H/HeJ mice. To be noted: mouse, in vivo.
The subject of a further data set is Caco-2 cell monolayers. In words: Bidirectional permeability through Caco-2 monolayers. Type of data set: in vitro ADME, human. The following applies: for significant efflux: from ER and Papp (B-to-A); for absorption potential classification: from Papp (A-to-B).
Test in data set [4]: as above
It counts as in vitro ADME, human. To be noted: human, Caco-2, pH 7.4, recovery (%), 5 µM, 120 minutes.

A short description of data set [5]: Metabolic stability across all matrixes and species. Type of data set: in vitro ADME. To be noted: CD-1 (mouse), Sprague-Dawley (rat), beagle (dog), cynomolgus monkey, human, intestinal S9, liver S9 and plasma.
The nature of data set [6]: Metabolite profiling in cryopreserved hepatocytes. Type of data set: in vitro ADME. To be noted: all species.
Data set [7] can be described thus: Metabolic stability, plasma. It counts as in vitro ADME. To be noted: human.

Each structure is given as a SMILES string.

The text below walks through data of paper PMC8311649 (Journal of Medicinal Chemistry, 2021).

SHV-5 (class A), sequence (P0A3M1 22-286, species assumed): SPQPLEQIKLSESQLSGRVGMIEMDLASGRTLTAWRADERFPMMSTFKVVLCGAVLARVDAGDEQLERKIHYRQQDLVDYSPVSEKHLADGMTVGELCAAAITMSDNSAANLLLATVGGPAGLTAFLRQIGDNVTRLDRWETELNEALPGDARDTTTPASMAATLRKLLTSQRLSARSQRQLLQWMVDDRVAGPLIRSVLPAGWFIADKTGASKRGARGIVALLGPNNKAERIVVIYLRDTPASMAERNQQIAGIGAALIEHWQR

As for `CC(F)(F)CCC(=O)N[C@H]1Cc2cccc(C(=O)O)c2OB1O` [compound 14, (R)-3-(4,4-Difluoropentanamido)-2-hydroxy-3,4-dihydro-2H-benzo[e][1,2]oxaborinine-8-carboxylic Acid], the IC50 against SHV-5 (class A) was 6 nM. In [1], the “activity rescuing ceftibuten (in words)” value was “reduced activity”.
With `O=C(CCC(F)(F)F)N[C@H]1Cc2cccc(C(=O)O)c2OB1O` [compound 7, (R)-2-Hydroxy-3-(4,4,4-trifluorobutanamido)-3,4-dihydro-2H-benzo[e][1,2]oxaborinine-8-carboxylic Acid], in data set [1], the “activity rescuing ceftibuten (in words)” value is given as “reduced activity”.
`C#CCCC(=O)N[C@H]1Cc2cccc(C(=O)O)c2OB1O` [compound 12, (R)-2-Hydroxy-3-(pent-4-ynamido)-3,4-dihydro-2H-benzo[e][1,2]oxaborinine-8-carboxylic Acid]: in [1], the “activity rescuing ceftibuten (in words)” value is “reduced activity”.
On to `CCC(=O)N[C@H]1Cc2cccc(C(=O)OCOC(=O)C(C)(C)C)c2OB1O` [compound 20, (Pivaloyloxy)methyl (R)-2-Hydroxy-3-propionamido-3,4-dihydro-2H-benzo[e][1,2]oxaborinine-8-carboxylate], for which, in data set [2], the “oral bioavailability (F) in rats” value is listed as “highest oral bioavailability”.
On to `Nc1nc(/C(=C/CC(=O)O)C(=O)N[C@@H]2C(=O)N3C(C(=O)O)=CCS[C@H]23)cs1` [CTB, ceftibuten], for which, in data set [3], the “cfu reductions in the bladder” value was at most 2 log10 and the “cfu reductions in urine” value is on record as at most 2 log10. In addition, in [3] (sc), the “cfu reductions in the kidneys” value is “minimal cfu reductions”.
Turning to `CCC(=O)N[C@H]1Cc2cccc(C(=O)O)c2OB1O` [compound 5, (R)-2-Hydroxy-3-propionamido-3,4-dihydro-2H-benzo[e][1,2]oxaborinine-8-carboxylic Acid], in the data set on Caco-2 cell monolayers, the significant efflux entry was “no” and the absorption potential classification entry is given as “low (Papp (A-to-B) < 1.0 × 10^–6 cm/s: low)”. The same compound showed a recovery at 120 min, 5 µM in data set [4] (A-to-B) of 103%. Moreover, the recovery at 120 min, 5 µM in data set [4] (B-to-A) is 106%. Besides, the half-life at 3 µM in data set [5] is over 120 min.
Turning to `CCC(=O)N[C@H]1Cc2cccc(C(=O)OCOC(=O)C(CC)CC)c2OB1O` [compound 36, ((2-Ethylbutanoyl)oxy)methyl (R)-2-Hydroxy-3-propionamido-3,4-dihydro-2H-benzo[e][1,2]oxaborinine-8-carboxylate], in the data set with Caco-2 cell monolayers, the significant efflux result was “yes (ER ≥ 2.0 and Papp (B-to-A) ≥ 1.0 × 10^–6 cm/s)”; the absorption potential classification result was “high (Papp (A-to-B) ≥ 1.0 × 10^–6 cm/s: high)”. Moreover, the recovery at 120 min, 5 µM in data set [4] (A-to-B) is 90%. The same compound registered a recovery at 120 min, 5 µM in data set [4] (B-to-A) of 98%. Further, the “parent remaining after hepatocyte incubation” value in data set [6] (2 µM and 20 µM, 37 °C, 240 min) is 0–5%. For the same compound, in [6] (metabolite identified as 5 (hydrolysis)), the “metabolites detected after hepatocyte incubation” value is “one metabolite”. In addition, the “oral bioavailability (F) in rats” value in [2] was “highest oral bioavailability”. For the same compound, the half-life at 3 µM in data set [7] was about 11 min.

What is called IC50 is the concentration at which inhibition is half-maximal. Usually half-life stands for how long it takes for the measured level to halve.
